Laboratory results as given in ChEMBL document CHEMBL1149196 (J Med Chem, 2004).

Columns and labels:
[1] = biological target: T1, Sodium-dependent serotonin transporter (Rattus norvegicus, UniProt P31652); assay: (§1) Ability to inhibit high affinity uptake of [3H]-5-HT at Serotonin transporter (SERT) using rat midbrain; type: tissue-based
Method in brief: (§2)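 Rat synaptosomal (P2) uptake: striatum for DAT, midbrain for SERT, parietal/occipital cortex for NET, in modified KRH pH 7.4 with nialamide. Drug preincubated 30 min at 4 °C, then 15 min at 37 °C. [3H]amine final ~5 nM (DA, 5-HT) or 9 nM (NE), 5 min uptake, stopped with cold Na-free buffer and filtered. Background from 0 °C tubes. IC50 converted to Ki by Cheng–Prusoff. Mean ± SE, ≥3 experiments.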
Target sequence in this assay (P31652 whole entry): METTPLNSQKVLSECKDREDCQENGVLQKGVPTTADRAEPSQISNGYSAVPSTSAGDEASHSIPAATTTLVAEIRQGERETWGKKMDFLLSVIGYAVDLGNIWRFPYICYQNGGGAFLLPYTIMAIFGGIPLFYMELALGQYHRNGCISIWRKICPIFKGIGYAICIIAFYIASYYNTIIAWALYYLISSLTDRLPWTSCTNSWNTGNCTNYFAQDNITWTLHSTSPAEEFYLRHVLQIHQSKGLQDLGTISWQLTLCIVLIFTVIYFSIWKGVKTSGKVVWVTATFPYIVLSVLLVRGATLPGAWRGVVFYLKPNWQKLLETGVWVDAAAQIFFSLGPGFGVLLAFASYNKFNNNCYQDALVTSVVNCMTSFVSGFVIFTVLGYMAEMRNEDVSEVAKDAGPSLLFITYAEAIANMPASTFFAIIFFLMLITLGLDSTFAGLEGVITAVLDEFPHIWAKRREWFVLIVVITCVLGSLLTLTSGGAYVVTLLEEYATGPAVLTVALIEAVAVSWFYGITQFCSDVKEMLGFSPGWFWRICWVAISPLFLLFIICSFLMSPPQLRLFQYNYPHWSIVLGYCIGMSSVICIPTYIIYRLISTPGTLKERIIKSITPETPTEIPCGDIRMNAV

[2] = biological target: Norepinephrine transporter (Rattus norvegicus, UniProt Q9WTR4); assay: Ability to inhibit high affinity uptake of [3H]NE at Norepinephrine transporter (NET) using rat brain parietal/occipital cortex; type: tissue-based; method in brief: as §2
Norepinephrine transporter, sequence (Q9WTR4 whole entry): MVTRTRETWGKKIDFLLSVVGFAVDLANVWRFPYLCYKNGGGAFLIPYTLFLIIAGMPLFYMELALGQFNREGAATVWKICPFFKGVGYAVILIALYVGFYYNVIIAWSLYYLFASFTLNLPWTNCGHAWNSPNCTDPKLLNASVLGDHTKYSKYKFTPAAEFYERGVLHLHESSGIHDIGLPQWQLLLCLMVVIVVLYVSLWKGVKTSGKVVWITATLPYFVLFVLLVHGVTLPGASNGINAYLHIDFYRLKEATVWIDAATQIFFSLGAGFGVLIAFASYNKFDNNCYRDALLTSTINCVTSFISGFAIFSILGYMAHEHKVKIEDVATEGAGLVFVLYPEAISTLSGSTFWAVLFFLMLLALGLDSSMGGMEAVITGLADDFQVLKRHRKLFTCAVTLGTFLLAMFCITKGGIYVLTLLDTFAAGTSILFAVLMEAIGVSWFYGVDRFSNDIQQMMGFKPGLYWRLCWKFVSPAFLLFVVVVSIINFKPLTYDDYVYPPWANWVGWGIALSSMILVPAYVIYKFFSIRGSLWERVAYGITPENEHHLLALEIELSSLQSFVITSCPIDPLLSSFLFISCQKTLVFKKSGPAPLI

[3] = biological target: Monoamine transporters; Norepinephrine & serotonin (Rattus norvegicus) (UniProt P31652+Q9WTR4); assay: Ratio of affinity for Norepinephrine transporter to that of Serotonin transporter; type: protein assay
Method in brief: (§3)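 Ratios of Ki values from rat synaptosomal [3H]amine uptake inhibition at SERT (midbrain), DAT (striatum) and NET (parietal/occipital cortex). Ki came from IC50 via Cheng–Prusoff.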

[4] = biological target: Sodium-dependent dopamine transporter (Rattus norvegicus, UniProt P23977); assay: Ability to inhibit high affinity uptake of [3H]DA at Dopamine transporter (DAT) using rat brain striatum; type: tissue-based; method in brief: as §2
Sodium-dependent dopamine transporter, sequence (P23977 whole entry): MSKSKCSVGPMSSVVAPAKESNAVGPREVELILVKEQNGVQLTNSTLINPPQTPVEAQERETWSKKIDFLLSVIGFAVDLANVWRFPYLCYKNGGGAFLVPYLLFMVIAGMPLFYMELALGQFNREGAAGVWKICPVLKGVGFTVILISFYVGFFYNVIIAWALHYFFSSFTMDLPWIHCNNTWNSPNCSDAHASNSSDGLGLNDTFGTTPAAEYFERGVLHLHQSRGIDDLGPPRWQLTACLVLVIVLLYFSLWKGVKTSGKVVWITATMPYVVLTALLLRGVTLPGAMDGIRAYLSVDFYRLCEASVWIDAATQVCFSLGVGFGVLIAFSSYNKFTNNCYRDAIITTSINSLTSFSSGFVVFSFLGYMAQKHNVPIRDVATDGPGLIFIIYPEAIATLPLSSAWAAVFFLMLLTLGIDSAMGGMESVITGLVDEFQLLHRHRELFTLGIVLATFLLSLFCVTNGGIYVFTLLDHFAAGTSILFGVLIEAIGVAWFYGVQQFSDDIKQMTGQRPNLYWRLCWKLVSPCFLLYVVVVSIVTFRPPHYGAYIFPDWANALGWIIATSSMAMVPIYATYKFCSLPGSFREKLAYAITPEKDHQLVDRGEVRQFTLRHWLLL

[5] = biological target: Monoamine transporters; serotonin & dopamine (Rattus norvegicus) (UniProt P31652+P23977); assay: Ratio of affinity for serotonin transporter to that of dopamine transporter; type: protein assay; method in brief: as §3
Monoamine transporters; serotonin & dopamine (Rattus norvegicus), sequence (P23977 whole entry, looked up): as the sequence (P23977 whole entry) above
Monoamine transporters; serotonin & dopamine (Rattus norvegicus), sequence (P31652 whole entry, looked up): as the sequence (P31652 whole entry) above

[6] = biological target: T1, Sodium-dependent serotonin transporter; assay: as §1; type: tissue-based; remark: listed apart in the source
Method in brief: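 Rat midbrain P2 synaptosomes in ice-cold modified KRH buffer (pH 7.4, with 0.01 mM nialamide). Drug preincubated 30 min at 4 °C, then 15 min at 37 °C. Uptake started with ~5 nM [3H]5-HT (final) and run 5 min. Stopped with cold sodium-free glucosamine buffer and GF/C filtration. IC50 by LIGAND, converted to Ki by Cheng–Prusoff. Mean ± SE of ≥3 experiments.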
Target sequence in this assay (P31652 whole entry, looked up): as the sequence (P31652 whole entry) above

SMILES | Ki [1] [nM] | Ki [2] [nM] | Ratio [3] | Ki [4] [nM] | Ratio [5] | Ki [6] [nM]
CC(=O)OC[C@H]1CN(C)CC[C@@H]1c1ccc(Cl)cc1 | 901 | 235 | 0.26 | 599 | 1.5 | 
CN1CC[C@H](c2ccc(Cl)cc2)[C@@H](C(=O)OC(C)(C)C)C1 | 5750 | 350 | 0.061 | 318 | 18 | 
CN1CC[C@H](c2ccc(Cl)cc2)[C@@H](CC(=O)OCCCc2ccccc2)C1 | 82 | 48 | 0.59 | 36 | 2.3 | 
CN1CC[C@H](c2ccc(Cl)cc2)[C@@H](CC(=O)NC23CC4CC(CC(C4)C2)C3)C1 | 376 | 1080 | 2.9 | 706 | 0.53 | 
COC(=O)/C=C/[C@H]1CN(C)CC[C@@H]1c1ccc(Cl)cc1 | 501 | 272 | 0.54 | 53 | 9.5 | 
CN1CC[C@H](c2ccc(Cl)cc2)C(C(=O)N2CCCC2)C1 (some centres not stated) |  | 2000 |  |  |  | 
CN1CC[C@H](c2ccc(Cl)cc2)[C@@H](COC(=O)NC23CC4CC(CC(C4)C2)C3)C1 | 37 | 56 | 1.5 | 56 | 0.66 | 
CN1CC[C@H](c2ccc(Cl)cc2)[C@@H](C(=O)O)C1 | 131000 |  | 2.2 |  | 0.76 | 282000
CN1CC[C@H](c2ccc(Cl)cc2)C(C(=O)Oc2ccccc2)C1 (some centres not stated) | 2120 | 2180 | 1 | 906 | 2.3 | 
C=CCOC[C@H]1CN(C)CC[C@@H]1c1ccc(Cl)cc1 | 231 | 20 | 0.087 | 60 | 3.9 | 
CN1CC[C@H](c2ccc(Cl)cc2)[C@@H](CC(=O)N(C)Cc2ccccc2)C1 | 66 | 32 | 0.49 | 165 | 0.4 | 
CN1CC[C@H](c2ccc(Cl)cc2)[C@@H](CC(=O)NCc2ccccc2)C1 | 191 | 107 | 0.56 | 270 | 0.71 | 
CN1CC[C@H](c2ccc(Cl)cc2)[C@@H](COC(=O)c2ccccc2)C1 | 296 | 389 | 1.3 | 273 | 1.1 | 
COC(=O)CC[C@H]1CN(C)CC[C@@H]1c1ccc(Cl)cc1 | 255 | 31 | 0.12 | 68 | 3.8 | 
CN1CC[C@H](c2ccc(Cl)cc2)[C@@H](CC(=O)O)C1 | > 10000 | 3810 |  | 3010 |  | 
CN1CC[C@H](c2ccc(Cl)cc2)[C@@H](CCCO)C1 | 2810 | 564 | 0.2 | 16 | 175 | 
CN1CC[C@H](c2ccc(Cl)cc2)[C@@H](COC(=O)Nc2ccccc2)C1 | 1290 | 33 | 0.026 | 91 | 14 | 
CN1CC[C@H](c2ccc(Cl)cc2)[C@@H](CC(=O)N(C)C)C1 | 1990 | 46 | 0.023 | 16 | 125 | 
CCOC(=O)C[C@H]1CN(C)CC[C@@H]1c1ccc(Cl)cc1 | 191 | 101 | 0.53 | 79 | 2.4 | 
CN1CC[C@H](c2ccc(Cl)cc2)[C@@H](CCC(=O)NC23CC4CC(CC(C4)C2)C3)C1 | 585 | 152 | 0.26 | 446 | 1.3 | 
CN1CC[C@H](c2ccc(Cl)cc2)C(C(=O)N(C)C)C1 (some centres not stated) | 18900 | 569 | 0.03 | 2140 | 8.8 | 
CNC(=O)C[C@H]1CN(C)CC[C@@H]1c1ccc(Cl)cc1 | 2270 | 251 | 0.11 |  | 2.5 | 
CN1CC[C@H](c2ccc(Cl)cc2)[C@@H](C(=O)OCCCCCc2ccccc2)C1 | 1790 | 382 | 0.21 | 53 | 34 | 
CCC[C@H]1CN(C)CC[C@@H]1c1ccc(Cl)cc1 | 228 | 6.5 | 0.029 | 20 | 11 | 
CN1CC[C@H](c2ccc(Cl)cc2)[C@@H](CCCF)C1 | 5190 | 356 | 0.069 | 43 | 120 | 
CCNC(=O)OC[C@H]1CN(C)CC[C@@H]1c1ccc(Cl)cc1 | 854 | 100 | 0.12 | 181 | 4.7 | 
CN1CC[C@H](c2ccc(Cl)cc2)[C@@H](CCC(=O)O)C1 | 4540 | 425 | 0.094 | 1300 | 3.5 | 
CN1CC[C@H](c2ccc(Cl)cc2)[C@@H](CCC(=O)Nc2ccccc2)C1 | 354 | 56 | 0.16 | 201 | 1.8 | 
